Test results published in ChEMBL document CHEMBL4396889, “From Inhibition to Degradation: Targeting the Antiapoptotic Protein Myeloid Cell Leukemia 1 (MCL1)” (J Med Chem, 2019).
Each block holds one molecule with its values, some of them ahead of it. Active and inactive are the calls of the source. The rule behind the calls is not given here.

Key:
[1] = target: T1, Protein cereblon/Induced myeloid leukemia cell differentiation protein Mcl-1 (Homo sapiens) (UniProt Q07820+Q96SW2); test: Protac activity at Cereblon/MCL1 in human HeLa cell lysate assessed as MCL1 degradation incubated for 3 hrs by SDS-PAGE/immunoblot analysis; assay type: subcellular
T1 sequence (Q07820 whole entry, looked up): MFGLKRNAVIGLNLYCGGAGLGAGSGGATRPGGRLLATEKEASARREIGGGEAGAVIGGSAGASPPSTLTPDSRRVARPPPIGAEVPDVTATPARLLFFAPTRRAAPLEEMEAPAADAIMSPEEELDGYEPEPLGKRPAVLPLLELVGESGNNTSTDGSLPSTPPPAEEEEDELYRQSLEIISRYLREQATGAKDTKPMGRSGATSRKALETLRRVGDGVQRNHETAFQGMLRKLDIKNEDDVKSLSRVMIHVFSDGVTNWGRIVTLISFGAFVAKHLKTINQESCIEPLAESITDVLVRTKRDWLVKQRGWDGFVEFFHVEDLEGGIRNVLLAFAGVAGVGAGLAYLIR
T1 sequence (Q96SW2 whole entry, looked up): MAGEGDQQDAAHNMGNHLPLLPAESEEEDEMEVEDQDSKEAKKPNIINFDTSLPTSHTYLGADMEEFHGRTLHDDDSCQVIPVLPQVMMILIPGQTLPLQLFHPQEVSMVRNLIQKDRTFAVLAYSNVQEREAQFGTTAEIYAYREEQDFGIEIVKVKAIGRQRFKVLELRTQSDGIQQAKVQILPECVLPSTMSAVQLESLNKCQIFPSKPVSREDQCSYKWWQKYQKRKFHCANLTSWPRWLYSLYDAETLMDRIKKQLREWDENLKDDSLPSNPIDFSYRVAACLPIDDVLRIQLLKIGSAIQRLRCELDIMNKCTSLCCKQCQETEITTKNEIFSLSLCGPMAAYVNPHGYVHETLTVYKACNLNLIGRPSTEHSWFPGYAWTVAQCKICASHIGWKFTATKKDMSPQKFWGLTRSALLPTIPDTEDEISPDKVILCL

[2] = target: T1, Protein cereblon/Induced myeloid leukemia cell differentiation protein Mcl-1 (Homo sapiens); test: Protac activity at Cereblon/MCL1 in human OPM2 cells after 48 hrs by immunoblot analysis; assay type: cell-based
How it was run: (§1)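 OPM2 multiple myeloma cells, wild type or CRBN-knockout, were treated for 48 h with degrader or DMSO vehicle. MCL1 long and short isoforms were detected by immunoblot and levels compared with DMSO controls.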

[3] = target: T1, Protein cereblon/Induced myeloid leukemia cell differentiation protein Mcl-1 (Homo sapiens); test: Protac activity at Cereblon/MCL1 in human OPM2 cell lysate assessed as induction of MCL1 polyubiquitination incubated for 3 hrs by SDS-PAGE/immunoblot analysis; assay type: subcellular
How it was run: (§2)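 In vitro ubiquitinylation reactions; the target (MCL1 or BRD4) was then immunoprecipitated and the immunoprecipitate immunoblotted for ubiquitin.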

[4] = target: T2, Induced myeloid leukemia cell differentiation protein Mcl-1 (Homo sapiens, UniProt Q07820); test: Binding affinity to MCL1 long isoform in human OPM2 incubated overnight using biotin labelled compound by streptavidin based immunoprecipitation method
T2 sequence (Q07820 whole entry, canonical isoform): as the sequence (Q07820 whole entry, looked up) above

[5] = target: T2, Induced myeloid leukemia cell differentiation protein Mcl-1; test: Binding affinity to MCL1 short isoform in human OPM2 incubated overnight using biotin labelled compound by streptavidin based immunoprecipitation method
[6] = target: T1, Protein cereblon/Induced myeloid leukemia cell differentiation protein Mcl-1 (Homo sapiens); test: Protac activity at Cereblon/MCL1 long isoform in wild type human OPM2 cells at 500 nM after 48 hrs by immunoblot analysis relative to control; assay type: cell-based; how it was run: as §1
[7] = target: T2, Induced myeloid leukemia cell differentiation protein Mcl-1; test: Induction of MCL1 long isoform degradation in CRBN-/- human OPM2 cells assessed as protein abundance at 250 nM after 48 hrs by immunoblot analysis relative to control; assay type: cell-based; how it was run: as §1
[8] = target: T2, Induced myeloid leukemia cell differentiation protein Mcl-1; test: Induction of MCL1 long isoform degradation in CRBN-/- human OPM2 cells assessed as protein abundance at 100 nM after 48 hrs by immunoblot analysis relative to control; assay type: cell-based; how it was run: as §1
[9] = target: T2, Induced myeloid leukemia cell differentiation protein Mcl-1; test: Induction of MCL1 long isoform degradation in CRBN-/- human OPM2 cells assessed as protein abundance at 500 nM after 48 hrs by immunoblot analysis relative to control; assay type: cell-based; how it was run: as §1
[10] = target: T2, Induced myeloid leukemia cell differentiation protein Mcl-1; test: Induction of MCL1 short isoform degradation in CRBN-/- human OPM2 cells assessed as protein abundance at 100 nM after 48 hrs by immunoblot analysis relative to control; assay type: cell-based; how it was run: as §1
[11] = target: T2, Induced myeloid leukemia cell differentiation protein Mcl-1; test: Binding affinity to His-tagged biotinylated human MCL1 by surface plasmon resonance method
[12] = target: T1, Protein cereblon/Induced myeloid leukemia cell differentiation protein Mcl-1 (Homo sapiens); test: Protac activity at Cereblon/MCL1 long isoform in wild type human OPM2 cells at 100 nM after 48 hrs by immunoblot analysis relative to control; assay type: cell-based; how it was run: as §1
[13] = target: T2, Induced myeloid leukemia cell differentiation protein Mcl-1; test: Induction of MCL1 short isoform degradation in CRBN-/- human OPM2 cells assessed as protein abundance at 500 nM after 48 hrs by immunoblot analysis relative to control; assay type: cell-based; how it was run: as §1
[14] = target: T2, Induced myeloid leukemia cell differentiation protein Mcl-1; test: Induction of MCL1 short isoform degradation in CRBN-/- human OPM2 cells assessed as protein abundance at 50 nM after 48 hrs by immunoblot analysis relative to control; assay type: cell-based; how it was run: as §1
[15] = target: T2, Induced myeloid leukemia cell differentiation protein Mcl-1; test: Induction of MCL1 short isoform degradation in CRBN-/- human OPM2 cells assessed as protein abundance at 250 nM after 48 hrs by immunoblot analysis relative to control; assay type: cell-based; how it was run: as §1
[16] = Half-life in human liver microsome pre-incubated for 10 mins followed by addition of NADPH regenerating system after 5 to 60 mins by LC/MS/MS analysis; assay type: ADME; conditions: liver microsomes
[17] = target: T1, Protein cereblon/Induced myeloid leukemia cell differentiation protein Mcl-1 (Homo sapiens); test: Protac activity at Cereblon/MCL1 short isoform in wild type human OPM2 cells assessed as MCL1 short isoform abundance at 500 nM after 48 hrs by immunoblot analysis relative to control; assay type: cell-based
How it was run: (§3)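 OPM2 wild-type cells, run alongside the CRBN-/- line, were treated for 48 h with compound or DMSO. The MCL1 long and short isoforms were then measured by immunoblot against the DMSO control.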

[18] = target: T2, Induced myeloid leukemia cell differentiation protein Mcl-1; test: Induction of MCL1 long isoform degradation in CRBN-/- human OPM2 cells assessed as protein abundance at 50 nM after 48 hrs by immunoblot analysis relative to control; assay type: cell-based; how it was run: as §1
[19] = target: T1, Protein cereblon/Induced myeloid leukemia cell differentiation protein Mcl-1 (Homo sapiens); test: Protac activity at Cereblon/MCL1 long isoform in wild type human OPM2 cells assessed as protein abundance at 50 nM after 48 hrs by immunoblot analysis relative to control; assay type: cell-based; how it was run: as §1
[20] = target: T1, Protein cereblon/Induced myeloid leukemia cell differentiation protein Mcl-1 (Homo sapiens); test: Protac activity at Cereblon/MCL1 short isoform in wild type human OPM2 cells assessed as MCL1 short isoform abundance at 50 nM after 48 hrs by immunoblot analysis relative to control; assay type: cell-based; how it was run: as §3
[21] = target: T1, Protein cereblon/Induced myeloid leukemia cell differentiation protein Mcl-1 (Homo sapiens); test: Protac activity at Cereblon/MCL1 short isoform in wild type human OPM2 cells assessed as MCL1 short isoform abundance at 100 nM after 48 hrs by immunoblot analysis relative to control; assay type: cell-based; how it was run: as §3
[22] = target: T1, Protein cereblon/Induced myeloid leukemia cell differentiation protein Mcl-1 (Homo sapiens); test: Protac activity at Cereblon/MCL1 short isoform in wild type human OPM2 cells assessed as MCL1 short isoform abundance at 250 nM after 48 hrs by immunoblot analysis relative to control; assay type: cell-based; how it was run: as §3
[23] = target: T1, Protein cereblon/Induced myeloid leukemia cell differentiation protein Mcl-1 (Homo sapiens); test: Protac activity at Cereblon/MCL1 long isoform in wild type human OPM2 cells at 250 nM after 48 hrs by immunoblot analysis relative to control; assay type: cell-based; how it was run: as §1
[24] = target: Protein cereblon/Bromodomain-containing protein 4 (Homo sapiens) (UniProt O60885+Q96SW2); test: Protac activity at Cereblon/BRD4 in human OPM2 cell lysate assessed as induction of BRD4 polyubiquitination incubated for 3 hrs by SDS-PAGE/immunoblot analysis; assay type: subcellular; how it was run: as §2
Sequence of Protein cereblon/Bromodomain-containing protein 4 (Homo sapiens) (Q96SW2 whole entry, looked up, other chains not shown): as the sequence (Q96SW2 whole entry, looked up) above

SMILES: Cc1nn(C)c(COc2ccc(N3CCN(C(=O)CCC(=O)NCCCOCCOCCOCNC(=O)COc4cccc5c4C(=O)N(C4CCC(=O)NC4=O)C5=O)CC3)cc2)c1-c1cccc2c(CCCOc3cccc4ccccc34)c(C(=O)O)n(CCN3CCOCC3)c12 (stereo unspecified)
Activity [1]: inactive
Activity [2]: inactive

SMILES: Cc1nn(C)c(COc2ccc(N3CCN(S(=O)(=O)N(C)C)CC3)cc2)c1-c1cccc2c(CCCOc3cccc4ccccc34)c(C(=O)NCCCCNC(=O)COc3cccc4c3C(=O)N(C3CCC(=O)NC3=O)C4=O)n(CCN3CCOCC3)c12 (stereo unspecified)
Activity [1]: inactive

SMILES: Cc1nn(C)c(COc2ccc(N3CCN(C(=O)CCC(=O)NCCCOCCOCCOCCCNC(=O)CCCC[C@@H]4SC[C@@H]5NC(=O)N[C@@H]54)CC3)cc2)c1-c1cccc2c(CCCOc3cccc4ccccc34)c(C(=O)O)n(CCN3CCOCC3)c12
Activity [4]: Active
Activity [5]: Active

SMILES: Cc1sc2c(c1C)C(c1ccc(Cl)cc1)=N[C@@H](CC(=O)NCCCCNC(=O)COc1cccc3c1C(=O)N(C1CCC(=O)NC1=O)C3=O)c1nnc(C)n1-2 (stereo partly specified)
Activity [24]: Active

SMILES: Cc1nn(C)c(COc2ccc(N3CCN(C(=O)CCCNC(=O)COc4cccc5c4C(=O)N(C4CCC(=O)NC4=O)C5=O)CC3)cc2)c1-c1cccc2c(CCCOc3cccc4ccccc34)c(C(=O)O)n(CCN3CCOCC3)c12 (stereo unspecified)
Activity [1]: inactive
Activity [2]: inactive

Results, then the molecule that gave them:

Activity [3]: Active
SMILES: Cc1nn(C)c(COc2ccc(N3CCN(S(=O)(=O)N(C)C)CC3)cc2)c1-c1cccc2c(CCCOc3cccc4ccccc34)c(C(=O)O)n(CCN3CCN(C(=O)CCC(=O)NCCCOCCOCCOCCCNC(=O)COc4cccc5c4C(=O)N(C4CCC(=O)NC4=O)C5=O)CC3)c12 (stereo unspecified)

Activity [4]: Active
Activity [5]: Active
SMILES: Cc1nn(C)c(COc2ccc(N3CCN(S(=O)(=O)N(C)C)CC3)cc2)c1-c1cccc2c(CCCOc3cccc4ccccc34)c(C(=O)O)n(CCN3CCN(C(=O)CCCC[C@@H]4SC[C@@H]5NC(=O)N[C@@H]54)CC3)c12

Activity [6]: 275%
Activity [7]: 162%
Activity [8]: 152%
Activity [9]: 183%
Activity [10]: 111%
Kd [11]: 19 nM
Activity [12]: 195%
Activity [13]: 286%
Activity [14]: 100%
Activity [15]: 154%
half-life [16]: 21.7 min
Activity [17]: 374%
Activity [18]: 140%
Activity [19]: 140%
Activity [20]: 110%
Activity [21]: 148%
Activity [22]: 287%
Activity [23]: 237%
SMILES: Cc1nn(C)c(COc2ccc(N3CCN(S(=O)(=O)N(C)C)CC3)cc2)c1-c1cccc2c(CCCOc3cccc4ccccc34)c(C(=O)O)n(CCN3CCOCC3)c12

Activity [1]: inactive
Activity [2]: inactive
SMILES: Cc1nn(C)c(COc2ccc(N3CCN(C(=O)COc4cccc5c4C(=O)N(C4CCC(=O)NC4=O)C5=O)CC3)cc2)c1-c1cccc2c(CCCOc3cccc4ccccc34)c(C(=O)O)n(CCN3CCOCC3)c12 (stereo unspecified)
